Assay results published in paper PMC5407101 (Pharmacognosy Magazine, 2017).
One block for each compound: values may come before it.

Tests used:
Assay type in all cases: in vitro ADME
[1] = test system: UDP-glucuronosyltransferases (UGTs) in rat liver microsomes; test: Kinetic analysis for 4-MU glucuronidation in RLM
Procedure, shortened: (§1)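 Microsomes from livers or kidneys of untreated male Sprague-Dawley rats. Protein was 0.1 mg mL–1 (RLM) or 0.125 mg mL–1 (RKM), pre-treated on ice for 5 min with Triton X-100 (0.1 μL mg–1 RLM; 0.2 μL mg–1 RKM), in Tris-HCl pH 7.4 with MgCl2. 4-MU ranged 0-10 mM. After 5 min at 37°C, UDPGA started the 15-min reaction, stopped with TCA. 4-MUG was measured by C18 HPLC-UV at 316 nm. Km and Vmax came from a Michaelis-Menten fit.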

[2] = test system: UDP-glucuronosyltransferases (UGTs) in rat kidneys microsomes; test: Kinetic analysis for 4-MU glucuronidation in RKM
Procedure, shortened: as §1

[3] = test system: UDP-glucuronosyltransferases (UGTs) in rat liver microsomes; test: Inhibition of 4-MU glucuronidation assay in RLM; conditions: for fold more potent inhibition of 4-MU glucuronidation with RLM than with RKM: ratio of IC50 RKM/RLM
[4] = test system: UDP-glucuronosyltransferases (UGTs) in rat kidneys microsomes; test: Kinetic analysis for p-NP glucuronidation in RKM
Procedure, shortened: (§2)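 RLM or RKM (5 mg mL–1) was pre-treated on ice for 5 min with Triton X-100 (0.25 v/v % RLM; 0.125 v/v % RKM). Incubation was in Tris-HCl pH 7.4 with MgCl2, at seven p-NP levels (0-3,000 µM), started with UDPGA, 37°C for 30 min. The reaction was stopped with TCA and alkalinised with NaOH, and read at 405 nm. Glucuronidated p-NP was taken as blank minus unreacted, per protein and time. Km and Vmax came from a Michaelis-Menten fit.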

[5] = test system: UDP-glucuronosyltransferases (UGTs) in rat liver microsomes; test: Kinetic analysis for p-NP glucuronidation in RLM
Procedure, shortened: as §2

[6] = read-out: Km of p-NP glucuronidation, Michaelis-Menten

Km ([1]; read-out: Km of 4-MU glucuronidation, Michaelis-Menten, no inhibitor): 104 ± 20 µM
Km ([2]; read-out: Km of 4-MU glucuronidation, Michaelis-Menten): 101 ± 6 µM
SMILES: Cc1cc(=O)oc2cc(O)ccc12 [4-MU, 4-methylumbelliferone]
Vmax of 4-MU glucuronidation ([1]; Michaelis-Menten, no inhibitor): 27.87 ± 1.08 nmol min^–1 mg^–1
Vmax of 4-MU glucuronidation ([2]; Michaelis-Menten): 12.01 ± 0.12 nmol min^–1 mg^–1

fold higher IC50 in comparison with vanillin, 4-MU UGT inhibition ([3]; RLM): 120 fold
fold more potent inhibition of 4-MU glucuronidation with RLM than with RKM [3]: 1.2 fold
SMILES: COc1cc(C=O)cc(OC)c1O [Syringaldehyde]

fold more potent inhibition of 4-MU glucuronidation with RLM than with RKM [3]: 2.6 fold
SMILES: COc1cc(C=O)ccc1O [Vanillin]

Km [4, 6]: 857 ± 68.3 µM
Km [5, 6]: 860 ± 86.8 µM
SMILES: O=[N+]([O-])c1ccc(O)cc1 [p-NP, p-nitrophenol]
Vmax of p-NP glucuronidation ([4]; Michaelis-Menten): 9.320 ± 1.11 nmol min^–1 mg^–1
Vmax of p-NP glucuronidation ([5]; Michaelis-Menten): 43.04 ± 1.64 nmol min^–1 mg^–1
